Data from ChEMBL document CHEMBL1926642, “Relevance of the C-5 position to schweinfurthin induced cytotoxicity” (2011).

Experiments:
Assay type in all cases: functional
A498 [1] = assay: Growth inhibition of human A498 cells after 48 hrs by sulforhodamine B assay; details: A498, 48 h
Malme-3M = assay: Growth inhibition of human MALME-3M cells after 48 hrs by sulforhodamine B assay
NCI-H522 = assay: Growth inhibition of human NCI-H522 cells after 48 hrs by sulforhodamine B assay; details: NCI-H522, 48 h
BT-549 = assay: Growth inhibition of human BT549 cells after 48 hrs by sulforhodamine B assay; details: BT-549, 48 h
UACC-62 = assay: Growth inhibition of human UACC62 cells after 48 hrs by sulforhodamine B assay; details: UACC-62, 48 h
SNB-19 = assay: Growth inhibition of human SNB19 cells after 48 hrs by sulforhodamine B assay; details: SNB-19, 48 h
COLO 205 = assay: Growth inhibition of human COLO205 cells after 48 hrs by sulforhodamine B assay; details: COLO 205, 48 h
PC-3 = assay: Growth inhibition of human PC3 cells after 48 hrs by sulforhodamine B assay; details: PC-3, 48 h
MCF7 = assay: Growth inhibition of human MCF7 cells after 48 hrs by sulforhodamine B assay; details: MCF7, 48 h
DU-145 = assay: Growth inhibition of human DU145 cells after 48 hrs by sulforhodamine B assay; details: DU-145, 48 h
HOP-92 = assay: Growth inhibition of human HOP92 cells after 48 hrs by sulforhodamine B assay; details: HOP-92, 48 h
SF-539 = assay: Growth inhibition of human SF539 cells after 48 hrs by sulforhodamine B assay; details: SF-539, 48 h
SNB-75 = assay: Growth inhibition of human SNB75 cells after 48 hrs by sulforhodamine B assay; details: SNB-75, 48 h
SF-268 = assay: Growth inhibition of human SF268 cells after 48 hrs by sulforhodamine B assay; details: SF-268, 48 h
M14 = assay: Growth inhibition of human M14 cells after 48 hrs by sulforhodamine B assay; details: M14, 48 h
LOX IMVI = assay: Growth inhibition of human LOXIMVI cells after 48 hrs by sulforhodamine B assay
SW-620 = assay: Growth inhibition of human SW620 cells after 48 hrs by sulforhodamine B assay; details: SW-620, 48 h
A549 = assay: Growth inhibition of human A549 cells after 48 hrs by sulforhodamine B assay; details: A549, 48 h
SK-MEL-28 = assay: Growth inhibition of human SK-MEL-28 cells after 48 hrs by sulforhodamine B assay; details: SK-MEL-28, 48 h
UACC-257 = assay: Growth inhibition of human UACC257 cells after 48 hrs by sulforhodamine B assay; details: UACC-257, 48 h
ACHN = assay: Growth inhibition of human ACHN cells after 48 hrs by sulforhodamine B assay
MDA-MB-435 = assay: Growth inhibition of human MDA-MB-435 cells after 48 hrs by sulforhodamine B assay; details: MDA-MB-435, 48 h
MDA-MB-468 = assay: Growth inhibition of human MDA-MB-468 cells after 48 hrs by sulforhodamine B assay; details: MDA-MB-468, 48 h
RXF 393 = assay: Growth inhibition of human RXF393 cells after 48 hrs by sulforhodamine B assay; details: RXF 393, 48 h
SR = assay: Growth inhibition of human SR cells after 48 hrs by sulforhodamine B assay
HT-29 [2] = assay: Growth inhibition of human HT-29 cells after 48 hrs by sulforhodamine B assay; details: HT-29, 48 h
786-0 = assay: Growth inhibition of human 786-0 cells after 48 hrs by sulforhodamine B assay; details: 786-0, 48 h
NCI/ADR-RES = assay: Growth inhibition of human NCI/ADR-RES cells after 48 hrs by sulforhodamine B assay
UO-31 = assay: Cytotoxicity against human UO31 cells assessed as cell growth at 10 uM after 48 hrs by sulforhodamine B assay relative to control; details: UO-31, 48 h, read-out: Activity
HT-29 [3] = assay: Cytotoxicity against human HT-29 cells assessed as cell growth at 10 uM after 48 hrs by sulforhodamine B assay relative to control; details: HT-29, 48 h, read-out: Activity
Procedure, shortened: (§1)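 Compounds went through the NCI 60 cell-line screen, whose current protocol tests first at a single dose.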

MDA-MB-231 = assay: Cytotoxicity against human MDA-MB-231/ATCC cells assessed as cell growth at 10 uM after 48 hrs by sulforhodamine B assay relative to control; details: MDA-MB-231, 48 h, read-out: Activity; procedure, shortened: as §1
A498 [4] = assay: Cytotoxicity against human A498 cells assessed as cell growth at 10 uM after 48 hrs by sulforhodamine B assay relative to control; details: A498, 48 h, read-out: Activity; procedure, shortened: as §1
[5] = read-out: pLC50 (the source's name) (converted)

COc1cc(/C=C/c2cc(O)c3c(c2)C[C@@H]2C(C)(C)[C@H](O)CC[C@@]2(C)O3)cc(O)c1C/C=C(\C)CCC=C(C)C
GI50 (A498 [1]): 0.117 µM | LC50 (A498 [1]): 12 µM | TGI (A498 [1]; read-out: pTGI (converted)): 2.45 µM | GI50 (Malme-3M): 1.95 µM | LC50 (Malme-3M): 30.9 µM | TGI (Malme-3M; read-out: pTGI (converted)): 5.13 µM | GI50 (NCI-H522): 1.91 µM | LC50 (NCI-H522): 52.5 µM | TGI (NCI-H522; read-out: pTGI (converted)): 11 µM | GI50 (BT-549): 0.275 µM | LC50 (BT-549): 69.2 µM | TGI (BT-549; read-out: pTGI (converted)): 12 µM | GI50 (UACC-62): 0.204 µM | LC50 (50% lethal concentration) (UACC-62): 7.41 µM | TGI (UACC-62; read-out: pTGI (converted)): 0.794 µM | GI50 (SNB-19): 2.88 µM | LC50 (SNB-19): 42.7 µM | TGI (SNB-19; read-out: pTGI (converted)): 17.8 µM | GI50 (COLO 205): 0.575 µM | LC50 (COLO 205): 7.24 µM | TGI (COLO 205; read-out: pTGI (converted)): 2.24 µM | GI50 (PC-3): 0.372 µM | CC50 (PC-3; [5]): 41.7 µM | TGI (PC-3; read-out: pTGI (converted)): 5.25 µM | GI50 (MCF7): 0.309 µM | LC50 (MCF7): 29.5 µM | TGI (MCF7; read-out: pTGI (converted)): 3.47 µM | GI50 (DU-145): 2 µM | LC50 (DU-145): 77.6 µM | TGI (DU-145; read-out: pTGI (converted)): 11.7 µM | GI50 (HOP-92): 2.29 µM | LC50 (HOP-92): 50.1 µM | TGI (HOP-92; read-out: pTGI (converted)): 6.61 µM | GI50 (SF-539): 0.0525 µM | LC50 (SF-539): 6.92 µM | TGI (SF-539; read-out: pTGI (converted)): 1.66 µM | GI50 (SNB-75): 0.123 µM | LC50 (SNB-75): 33.9 µM | TGI (SNB-75; read-out: pTGI (converted)): 6.31 µM | GI50 (SF-268): 1.35 µM | LC50 (SF-268): 42.7 µM | TGI (SF-268; read-out: pTGI (converted)): 5.13 µM | GI50 (M14): 1.1 µM | LC50 (M14): 18.6 µM | TGI (M14; read-out: pTGI (converted)): 3.47 µM | GI50 (LOX IMVI): 0.525 µM | LC50 (LOX IMVI): 4.68 µM | TGI (LOX IMVI; read-out: pTGI (converted)): 1.91 µM | GI50 (SW-620): 0.331 µM | LC50 (SW-620): 5.13 µM | TGI (SW-620; read-out: pTGI (converted)): 1.58 µM | LC50 (A549): 40.7 µM | GI50 (A549; read-out: GI50): 0.72 µM | GI50 (A549; read-out: pGI50 (converted)): 0.955 µM | TGI (A549; read-out: pTGI (converted)): 10.7 µM | GI50 (SK-MEL-28): 1 µM | CC50 (SK-MEL-28; [5]): 7.94 µM | TGI (SK-MEL-28; read-out: pTGI (converted)): 2.75 µM | GI50 (UACC-257): 7.59 µM | LC50 (UACC-257): 61.7 µM | TGI (UACC-257; read-out: pTGI (converted)): 23.4 µM | GI50 (ACHN): 1.78 µM | LC50 (ACHN): 36.3 µM | TGI (ACHN; read-out: pTGI (converted)): 12 µM | GI50 (MDA-MB-435): 0.794 µM | LC50 (MDA-MB-435): 34.7 µM | TGI (MDA-MB-435; read-out: pTGI (converted)): 5.01 µM | GI50 (MDA-MB-468): 1.1 µM | LC50 (MDA-MB-468): 9.12 µM | TGI (MDA-MB-468; read-out: pTGI (converted)): 3.16 µM | GI50 (RXF 393): < 0.01 µM | LC50 (50% lethal concentration) (RXF 393): 4.37 µM | TGI (RXF 393; read-out: pTGI (converted)): 0.055 µM | GI50 (SR): 0.288 µM | LC50 (SR): 100 µM | TGI (SR; read-out: pTGI (converted)): 4.07 µM | GI50 (HT-29 [2]): 1.23 µM | LC50 (concentration killing 50% of cells) (HT-29 [2]): 27.5 µM | TGI (HT-29 [2]; read-out: pTGI (converted)): 4.9 µM | GI50 (786-0): 0.0339 µM | CC50 (786-0; [5]): 15.5 µM | TGI (786-0; read-out: pTGI (converted)): 1.45 µM | GI50 (NCI/ADR-RES): 2.57 µM | LC50 (NCI/ADR-RES): 58.9 µM | TGI (NCI/ADR-RES; read-out: pTGI (converted)): 10.2 µM

COc1cc(/C=C/c2cc(Br)c3c(c2)C[C@@H]2C(C)(C)[C@H](O)CC[C@@]2(C)O3)cc(O)c1C/C=C(\C)CCC=C(C)C
growth at 10 µM (UO-31): 91% | growth at 10 µM (HT-29 [3]): 74.5% | growth at 10 µM (MDA-MB-231): 96.6% | growth at 10 µM (A498 [4]): 94.7%

COCc1cc(/C=C/c2cc(O)c(C/C=C(\C)CCC=C(C)C)c(OC)c2)cc2c1O[C@]1(C)CC[C@@H](O)C(C)(C)[C@H]1C2
growth at 10 µM (UO-31): 98.4% | growth at 10 µM (HT-29 [3]): 47.9% | growth at 10 µM (MDA-MB-231): 81.3% | growth at 10 µM (A498 [4]): 140%
